PostGolgi yeast – growth inhibition of a yeast mutant, post-Golgi transport screen; post-Golgi transport phenotypic cell assay; inhibition, % at 10 µM; hit rate 0.9% among 98,000; AID 739;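 note: yeast cells grown in 1536-well plates; yeast grown about 18 h at 30C before absorbance read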
PostGolgi ctrl – yeast control strain growth, post-Golgi counter-screen. inhibition, % at 10 µM. hit rate 5% among 98,000. efflux-deficient yeast background strain, growth absorbance A615, 16 h
tolC growth inh – blocks growth of E. coli BW25113 tolC mutant; OD615; hit rate 2.2% among 65,000; AID 573; growth inhibition, % at 10 µM (by protocol);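 active = growth inhibition at or above a cutoff equal to the mean over every tested compound plus 3 SD, cut at about 60% in these data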;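 note: growth measured after 20 h incubation at 37 °C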
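Test system – E. coli BW25113 ΔtolC::kan, tolC deletion mutant strain · Detection – OD at 615 nm · Buffer or medium – LB with kanamycin 50 µg/mL · Times – 20 h compound exposure of bacteria at 37 °C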
Ecoli WT expand – blocks growth of wild type E. coli BW25113. OD600 absorbance. growth inhibition, % at 100 µM. hit rate 0.15% among 98,000;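 active = growth inhibition above about 50% at one test dose, limit read from the data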;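 note: growth measured after 20 h incubation at 37 °C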
* marks the source's active call; other numbers are inactive results. Hits are enriched below; roughly 6.3% of the tested compounds scored in any of these assays. Cut-off read from the data, not from the text of the source, unless noted: active = inhibition above about 30%; inactive = the rest.

What do the screens show for `Brc1ccccc1Cn1c(-c2cscn2)nc2ccccc21`?
PostGolgi yeast: 6; PostGolgi ctrl: 54*; Ecoli WT expand: -1

Results for CCOC(=O)c1cc(-c2ccc(Cl)cc2)nc2c1c(C)nn2CCC#N ?
PostGolgi yeast: 3; PostGolgi ctrl: 15; Ecoli WT expand: -5

Results for O=C(O)c1ccc2c(c1)C(=O)N(c1cc(C(=O)O)ccc1Br)C2=O ?
PostGolgi yeast: -4; PostGolgi ctrl: 30*; tolC growth inh: 0; Ecoli WT expand: 4

Results for CCc1ccc2oc(-c3cc(N=Cc4cccc(OC)c4O)ccc3O)nc2c1 ?
PostGolgi yeast: 9; PostGolgi ctrl: 33*; tolC growth inh: 5; Ecoli WT expand: -6

Results for CN(C)c1ccc(-c2ccccc2)nn1 ?
PostGolgi yeast: 0; PostGolgi ctrl: 6; tolC growth inh: -19; Ecoli WT expand: 7

Results for Cc1onc(-c2ccccc2Cl)c1C(=O)Nc1nc2c(s1)CCCC2 ?
PostGolgi yeast: 4; PostGolgi ctrl: 43*; Ecoli WT expand: -7

Results for CC(C)C(=O)Nc1cccc(C(=O)Nc2nccs2)c1 ?
PostGolgi yeast: -3; PostGolgi ctrl: 9; tolC growth inh: 2; Ecoli WT expand: 15

How did CCCn1c(SCC(=O)N2c3ccccc3CCc3ccccc32)nc2c1c(=O)n(C)c(=O)n2C do in these assays?
PostGolgi yeast: -1; PostGolgi ctrl: 1; Ecoli WT expand: -1

What do the screens show for `Cc1nnc(Sc2nc3c(c(=O)[nH]c(=O)n3C)n2Cc2ccccc2Cl)s1`?
tolC growth inh: -5

How did Cc1ccc(C)n1-c1ccc(N2CCOCC2)c(Br)c1 do in these assays?
PostGolgi yeast: 3; PostGolgi ctrl: 4; Ecoli WT expand: -5

Results for CCOc1ccc(NC(=O)c2cccc3c2C(=O)N(Cc2cccnc2)C3)cc1 ?
PostGolgi yeast: -4; PostGolgi ctrl: 32*; tolC growth inh: 20; Ecoli WT expand: -5

How did CCC(C)Nc1c2c(nc3c(-c4ccccc4)c(C)nn13)CCC2 (stereo unspecified) do in these assays?
PostGolgi yeast: -5; PostGolgi ctrl: 39*; Ecoli WT expand: 0

Results for COc1ccc(-c2cc(OC)c3c(C)oc(C)c3c(=O)c2)cc1OC ?
PostGolgi yeast: -4; PostGolgi ctrl: 5; tolC growth inh: -14; Ecoli WT expand: -10

What do the screens show for `CCc1nc(N2CCCC(C)C2)c2oc3ccccc3c2n1` (stereo unspecified)?
PostGolgi yeast: 10; PostGolgi ctrl: 47*; tolC growth inh: 100*; Ecoli WT expand: 10

Results for Cc1cc(NCCCn2ccnc2)n2nc(C)c(-c3ccccc3)c2n1 ?
PostGolgi yeast: 3; PostGolgi ctrl: 12; Ecoli WT expand: -5

Results for O=C(COC(=O)c1c[nH]c(=O)[nH]c1=O)NCc1ccccc1 ?
PostGolgi yeast: -9; PostGolgi ctrl: 10; Ecoli WT expand: 1

Results for COc1cc(CNC2CCCC2)cc(Cl)c1OCc1ccccc1F ?
PostGolgi yeast: 5; PostGolgi ctrl: 30; Ecoli WT expand: 20

Results for Cc1ccc(C)c(N2CCN(C(=O)c3ccccc3Br)CC2)c1 ?
PostGolgi yeast: 1; PostGolgi ctrl: 29; tolC growth inh: 69*; Ecoli WT expand: -8

What do the screens show for `CCOC(=O)C1=C(CN2c3ccccc3CC2C)NC(=O)NC1c1ccccc1` (stereo unspecified)?
PostGolgi yeast: 1; PostGolgi ctrl: 33*; Ecoli WT expand: -17

How did N/C(Cc1ccc(Cl)cc1Cl)=N\OC(=O)c1cccs1 do in these assays?
PostGolgi yeast: 20; PostGolgi ctrl: 58*; Ecoli WT expand: 14

How did COc1cc(OC)c(OC)cc1/C=N/NC(=S)NCC1CCCO1 (stereo unspecified) do in these assays?
PostGolgi yeast: -11; PostGolgi ctrl: 2; Ecoli WT expand: 2

How did CCn1c2ccccc2c2cc(/C(C)=N/O)ccc21 do in these assays?
PostGolgi yeast: 4; PostGolgi ctrl: 65*; Ecoli WT expand: 9

What do the screens show for `CCn1c(C(=O)NCCCc2ccccc2)cc2sccc21`?
tolC growth inh: 81*

Results for O=C(c1cc2ccccc2o1)N1CCN(c2ccccc2Cl)CC1 ?
PostGolgi yeast: 1; PostGolgi ctrl: 40*; tolC growth inh: 100*; Ecoli WT expand: -10

What do the screens show for `Cc1onc(-c2ccccc2)c1C(=O)Nc1sc2c(c1C#N)CCC2`?
PostGolgi yeast: 3; PostGolgi ctrl: 44*; tolC growth inh: 70*; Ecoli WT expand: -1

Results for Cc1ccc(Nc2ncccc2C(=O)NCc2cccs2)c(C)c1 ?
PostGolgi yeast: -2; PostGolgi ctrl: 44*; Ecoli WT expand: -22

Results for Cc1cc2cc(CCNC(=O)c3ccc(Br)o3)c(=O)[nH]c2cc1C ?
PostGolgi yeast: 4; PostGolgi ctrl: 102*; tolC growth inh: 50; Ecoli WT expand: 20

Results for Cc1nn(-c2ccc(F)cc2)c(C)c1NS(=O)(=O)c1ccc(Cl)cc1 ?
PostGolgi yeast: -7; PostGolgi ctrl: 13; tolC growth inh: 28; Ecoli WT expand: -5

Results for COc1ccc2nc3oc(C(=O)N4CCN(c5cccc(C(F)(F)F)c5)CC4)cc3cc2c1 ?
PostGolgi yeast: -1; PostGolgi ctrl: 2; tolC growth inh: -3; Ecoli WT expand: -7

What do the screens show for `CCCCNc1c2c(nc3c(-c4ccccc4)c(C)nn13)CCC2`?
PostGolgi yeast: 4; PostGolgi ctrl: 16; Ecoli WT expand: -13

What do the screens show for `O=C(O)c1cc(-c2ccccc2)nc2ccccc12`?
tolC growth inh: -2

What do the screens show for `COc1ccc(OC)c(-n2c(=S)[nH]c3cc(C(=O)NCCCN4CCCC4=O)ccc3c2=O)c1`?
PostGolgi yeast: 7; PostGolgi ctrl: 0; Ecoli WT expand: 0

How did Cc1c(C(N)=O)sc2ncn(CC(=O)N3CCC(C)CC3)c(=O)c12 do in these assays?
PostGolgi yeast: 1; PostGolgi ctrl: -1; Ecoli WT expand: 1

How did O=C(Nc1ccc(N2CCN(C(=O)c3ccco3)CC2)c(Cl)c1)c1cc2ccccc2o1 do in these assays?
PostGolgi yeast: 9; PostGolgi ctrl: 28; tolC growth inh: 38; Ecoli WT expand: -15

Results for c1ccc(N2CCN(c3nnc(Cc4cccnc4)c4ccccc34)CC2)nc1 ?
PostGolgi yeast: 0; PostGolgi ctrl: 25; tolC growth inh: 8; Ecoli WT expand: 10

Results for Cc1ccc(C)c(-c2cc(C(=O)NCc3cccs3)c3ccccc3n2)c1 ?
PostGolgi yeast: -16; PostGolgi ctrl: 9; Ecoli WT expand: -12

What do the screens show for `Cc1cc(C)n(C(=O)C(C)N2C(=O)c3ccccc3C2=O)n1` (stereo unspecified)?
PostGolgi yeast: 1; PostGolgi ctrl: -3; tolC growth inh: -12; Ecoli WT expand: 7

What do the screens show for `CC(=O)Nc1ccc(S(=O)(=O)NCC(C)NS(=O)(=O)c2ccc(NC(C)=O)cc2)cc1` (stereo unspecified)?
PostGolgi yeast: -10; PostGolgi ctrl: 37*; tolC growth inh: -10; Ecoli WT expand: -3

What do the screens show for `O=C(CC1Oc2ccccc2NC1=O)NCCCN1CCN(C2CCCCC2)CC1` (stereo unspecified)?
tolC growth inh: -8

What do the screens show for `Cc1cc2ncn(/N=C/c3cc(Br)ccc3O)c2cc1C`?
PostGolgi yeast: 11; PostGolgi ctrl: 35*; tolC growth inh: -2; Ecoli WT expand: -1
